Data as given in ChEMBL document CHEMBL4354879, “Bioisosteric Discovery of NPA101.3, a Second-Generation RET/VEGFR2 Inhibitor Optimized for Single-Agent Polypharmacology” (J Med Chem, 2020).
Calls of active or inactive are those of the source. The calls are words filed in the database; no cut-off is given here.

What was measured:
[1] = target: Tyrosine-protein kinase FRK (Homo sapiens) (UniProt P42685); assay: Binding affinity to wild-type human partial length FRK (A215 to F503 residues) expressed in bacterial expression system at 100 nM by Kinomescan method relative to control
[2] = system: BaF3; assay: Inhibition of NCOA4/RET […] (unknown origin) expressed in mouse BAF3 cells assessed as reduction in RET phosphorylation at Y1062 residue at 0.3 to 30 nM measured after 2 hrs by Western blot analysis; type: cell-based; details: Homo sapiens
Method in brief: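 Ba/F3 cells stably expressing long-isoform RET-51 mutants (electroporation), cultured in RPMI/10% FCS without IL-3; RET phosphorylation read by Western blot with anti-phospho-Y905 and anti-phospho-Y1062 antibodies, ECL detection.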

[3] = system: Proto-oncogene tyrosine-protein kinase receptor Ret (Homo sapiens), P07949 [A883F]; assay: Inhibition of RET isoform 9 A883F mutant (unknown origin) expressed in rat Rat1 assessed as reduction in RET phosphorylation at Y1062 residue at 1 to 100 nM measured after 2 hrs by Western blot analysis; type: cell-based
Method in brief: (§1)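 Serum-starved RAT1 (RET point mutants) or NIH3T3 (RET rearrangements) cells expressing short RET-9 isoform, treated 2 h; 50 μg total lysate immunoblotted with anti-phospho-Y1062 and anti-phospho-Y905 RET antibodies, normalized to total RET; ECL detection. Compound from 50 mM DMSO stock diluted in growth medium.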

[4] = target: NT-3 growth factor receptor (Homo sapiens) (UniProt Q16288); assay: Binding affinity to wild-type human partial length TRKC (Q531 to G825 residues) expressed in mammalian expression system at 100 nM by Kinomescan method relative to control
[5] = system: 8505C; assay: Effect on MAPK phosphorylation in RET deficient human 8505C cells at 1 to 100 nM measured after 2 hrs by western blot analysis; type: cell-based
[6] = species on record: Homo sapiens; assay: Inhibition of NCOA4/RET isoform 9 (unknown origin) expressed in mouse NIH/3T3 cells assessed as reduction in RET phosphorylation at Y1062 residue at 1 to 100 nM measured after 2 hrs by Western blot analysis; type: cell-based; method in brief: as §1
[7] = target: T1, Coiled-coil domain-containing protein 6/Tyrosine-protein kinase receptor RET (Homo sapiens) (UniProt P07949+Q16204); assay: Inhibition of CCDC6/RET in human LC2/ad cells assessed as reduction in RET phosphorylation at Y1062 residue at 0.3 to 30 nM measured after 2 hrs by Western blot analysis; type: cell-based
[8] = target: T1, Coiled-coil domain-containing protein 6/Tyrosine-protein kinase receptor RET (Homo sapiens); assay: Inhibition of CCDC6/RET in human TPC1 cells assessed as reduction in RET phosphorylation at Y1062 residue at 0.3 to 30 nM measured after 2 hrs by Western blot analysis; type: cell-based
[9] = system: Proto-oncogene tyrosine-protein kinase receptor Ret (Homo sapiens), P07949 [C634R]; assay: Inhibition of RET isoform 9 C634R mutant (unknown origin) expressed in rat Rat1 assessed as reduction in RET phosphorylation at Y1062 residue at 3 nM measured after 2 hrs by Western blot analysis; type: cell-based
Method in brief: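 RAT1 fibroblasts expressing RET-9 C634R, serum-starved, treated 2 h with 0.1–10.0 nM; 50 μg lysate blotted for RET pY905 and pY1062, normalized to total RET; ECL detection.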

[10] = system: Mus musculus; assay: Antitumor activity against BALB/c nu/nu mouse implanted with mouse NIH/3T3 cells harboring HRAS G12V mutant assessed as reduction in tumor formation at 1 to 10 mg/kg, po administered once daily via gavage for 3 days; type: functional, organism-based
Method in brief: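 Nude mice (female BALB/c nu/nu, 6 weeks old) received subcutaneous dorsal inoculation (both sides) of NIH3T3 cells transformed by RET/C634Y (200000) or HRAS/G12V (50000). Four days later, before tumors appeared, mice were randomized to 1.0, 3.0 or 10 mg/kg/day oral gavage (8 mice/group) or vehicle (8 mice). Vehicle was 80% H2O, 19.875% Tween 20, 0.125% xanthan gum. Tumors were measured by caliper every 2–3 days, with volume = A×B²/2.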

[11] = system: Mus musculus; assay: In vivo inhibition of RET isoform 9 C634Y mutant transfected in mouse NIH/3T3 cells implanted BALB/c nu/nu mouse assessed as reduction in RET phosphorylation at Y905 residue at 3 mg/kg, po administered once daily via gavage for 2 days measured 3 hrs post-last dose by Western blot analysis
[12] = system: BaF3; assay: Cytotoxicity against mouse BAF3 cells assessed as reduction in cell proliferation supplemented with fresh medium containing compound for every 2 to 3 days and measured daily; type: cell-based
Method in brief: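 Ba/F3 cells (parental with IL-3 10 ng/mL; RET/C634R, RET/M918T, NCOA4-RET stable transfectants, RET-51 isoform) were seeded at 200000/well in 10% FCS. Drug or vehicle was added the day after plating, with medium changed every 2–3 days, and cells were counted daily. […] This was a single experiment in triplicate.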

[13] = target: Macrophage colony-stimulating factor 1 receptor (Homo sapiens, UniProt P07333); assay: Binding affinity to wild-type human partial length CSF1R (I564 to S939 residues) expressed in bacterial expression system at 100 nM by Kinomescan method relative to control
[14] = target: Voltage-gated inwardly rectifying potassium channel KCNH2 (Homo sapiens, UniProt Q12809); assay: Inhibition of human ERG expressed in HEK293 cells by patch clamp assay
[15] = target: T1, Coiled-coil domain-containing protein 6/Tyrosine-protein kinase receptor RET (Homo sapiens); assay: Inhibition of CCDC6/RET in human LC2/ad cells assessed as reduction in MAPK phosphorylation at 0.3 to 30 nM measured after 2 hrs by Western blot analysis; type: cell-based
[16] = Toxicity in BALB/c nu/nu mouse assessed as change in blood urea nitrogen level at 10 mg/kg, po administered daily for 7 days; type: organism-based; details: in vivo, 168 h
Method in brief: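 Mice dosed orally with 10 mg/kg/day for 7 days; standard blood markers of organ damage measured.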

[17] = target: Tyrosine-protein kinase HCK (Homo sapiens) (UniProt P08631); assay: Binding affinity to wild-type human full length HCK (M22 to P526 residues) expressed in bacterial expression system at 100 nM by Kinomescan method relative to control
[18] = system: Mus musculus; assay: In vivo inhibition of VEGFR2 in BALB/c nu/nu mouse implanted with mouse NIH/3T3 cells harboring RET isoform 9 C634R mutant assessed as reduction in VEGFR2 phosphorylation at 3 mg/kg, po administered once daily via gavage for 3 days measured 3 hrs post-last dose by Western blot analysis; type: functional, organism-based
[19] = target: T1, Coiled-coil domain-containing protein 6/Tyrosine-protein kinase receptor RET (Homo sapiens); assay: Inhibition of CCDC6/RET in human LC2/ad cells assessed as reduction in SHC phosphorylation at 0.3 to 30 nM measured after 2 hrs by Western blot analysis; type: cell-based
[20] = system: BCPAP; assay: Cytotoxicity against RET deficient human BCPAP cells supplemented with fresh medium containing compound for every 2 to 3 days measured during compound dosing; type: functional, cell-based
Method in brief: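 Human RET-negative lines were seeded in six-well plates at 10000 cells/well, in 5% FCS (Nthy-ori-3-1) or 10% FCS (BCPAP, 8505-C, CALU-1, A549, PC-9). Drug or vehicle was added the day after plating, with medium changed every 2–3 days. Cells were counted every 2–3 days. IC50 was fitted from the last day of the growth curves.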

T1 sequence (P07949 29-1114 limits assumed): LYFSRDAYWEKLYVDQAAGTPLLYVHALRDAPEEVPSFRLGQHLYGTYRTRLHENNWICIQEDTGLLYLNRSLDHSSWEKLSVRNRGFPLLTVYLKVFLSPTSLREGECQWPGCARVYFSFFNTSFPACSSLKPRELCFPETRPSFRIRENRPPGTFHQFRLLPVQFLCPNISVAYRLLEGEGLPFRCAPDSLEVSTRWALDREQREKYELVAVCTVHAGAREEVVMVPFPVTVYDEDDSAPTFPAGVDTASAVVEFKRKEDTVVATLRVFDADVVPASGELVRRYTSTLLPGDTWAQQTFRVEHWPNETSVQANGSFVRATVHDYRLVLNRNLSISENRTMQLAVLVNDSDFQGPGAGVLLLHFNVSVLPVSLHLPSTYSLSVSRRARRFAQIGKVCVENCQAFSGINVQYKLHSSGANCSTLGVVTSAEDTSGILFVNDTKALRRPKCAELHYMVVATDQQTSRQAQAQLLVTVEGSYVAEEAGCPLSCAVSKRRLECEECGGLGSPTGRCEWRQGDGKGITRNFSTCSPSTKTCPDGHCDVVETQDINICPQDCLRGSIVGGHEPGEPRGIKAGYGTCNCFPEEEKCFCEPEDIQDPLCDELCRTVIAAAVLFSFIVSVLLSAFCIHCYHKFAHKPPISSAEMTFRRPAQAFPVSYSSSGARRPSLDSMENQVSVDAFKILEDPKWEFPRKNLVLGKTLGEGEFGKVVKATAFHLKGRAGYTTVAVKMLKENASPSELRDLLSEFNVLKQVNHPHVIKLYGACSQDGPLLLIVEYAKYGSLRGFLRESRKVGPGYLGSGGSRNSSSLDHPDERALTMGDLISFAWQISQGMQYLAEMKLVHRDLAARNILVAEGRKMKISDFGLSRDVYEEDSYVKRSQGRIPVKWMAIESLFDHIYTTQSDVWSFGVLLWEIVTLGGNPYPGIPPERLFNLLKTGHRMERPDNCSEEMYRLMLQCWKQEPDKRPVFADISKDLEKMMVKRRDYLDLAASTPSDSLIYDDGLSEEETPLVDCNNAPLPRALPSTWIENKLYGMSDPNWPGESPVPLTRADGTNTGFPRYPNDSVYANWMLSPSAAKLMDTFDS
T1 sequence (Q16204 2-474 partner limits assumed): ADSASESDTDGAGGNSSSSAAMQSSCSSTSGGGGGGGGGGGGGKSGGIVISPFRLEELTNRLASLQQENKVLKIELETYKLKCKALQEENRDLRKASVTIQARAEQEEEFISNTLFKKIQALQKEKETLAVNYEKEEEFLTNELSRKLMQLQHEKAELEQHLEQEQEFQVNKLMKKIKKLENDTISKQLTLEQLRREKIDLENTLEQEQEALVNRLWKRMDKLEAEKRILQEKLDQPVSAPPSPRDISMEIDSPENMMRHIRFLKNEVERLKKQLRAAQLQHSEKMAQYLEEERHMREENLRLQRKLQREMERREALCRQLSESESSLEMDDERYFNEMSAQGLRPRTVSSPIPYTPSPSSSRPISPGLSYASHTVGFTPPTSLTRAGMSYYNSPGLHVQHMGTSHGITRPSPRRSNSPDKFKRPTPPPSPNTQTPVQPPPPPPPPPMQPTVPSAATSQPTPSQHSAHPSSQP
NT-3 growth factor receptor (Homo sapiens), sequence (Q16288 32-839 limits assumed): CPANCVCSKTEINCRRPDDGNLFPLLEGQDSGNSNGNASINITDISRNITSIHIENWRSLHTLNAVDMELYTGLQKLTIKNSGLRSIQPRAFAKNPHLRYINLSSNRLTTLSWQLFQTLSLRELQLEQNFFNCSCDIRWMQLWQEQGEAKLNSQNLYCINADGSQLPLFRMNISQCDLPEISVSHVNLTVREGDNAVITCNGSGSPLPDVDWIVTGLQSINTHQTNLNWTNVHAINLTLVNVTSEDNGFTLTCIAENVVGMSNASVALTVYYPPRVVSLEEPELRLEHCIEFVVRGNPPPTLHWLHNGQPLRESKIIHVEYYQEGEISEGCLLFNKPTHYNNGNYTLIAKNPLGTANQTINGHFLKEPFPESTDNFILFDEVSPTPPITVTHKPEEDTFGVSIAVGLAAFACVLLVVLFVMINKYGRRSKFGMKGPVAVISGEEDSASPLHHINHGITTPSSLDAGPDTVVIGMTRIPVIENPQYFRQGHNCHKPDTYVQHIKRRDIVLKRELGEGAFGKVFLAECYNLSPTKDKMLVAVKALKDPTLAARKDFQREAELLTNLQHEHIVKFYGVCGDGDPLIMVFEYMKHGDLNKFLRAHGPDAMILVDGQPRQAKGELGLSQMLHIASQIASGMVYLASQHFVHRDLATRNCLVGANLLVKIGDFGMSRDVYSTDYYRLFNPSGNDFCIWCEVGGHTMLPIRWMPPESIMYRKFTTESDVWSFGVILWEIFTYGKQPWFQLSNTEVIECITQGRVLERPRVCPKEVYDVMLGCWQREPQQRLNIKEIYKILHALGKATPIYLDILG
Tyrosine-protein kinase FRK (Homo sapiens), sequence (P42685 whole entry, the tested form may be a part): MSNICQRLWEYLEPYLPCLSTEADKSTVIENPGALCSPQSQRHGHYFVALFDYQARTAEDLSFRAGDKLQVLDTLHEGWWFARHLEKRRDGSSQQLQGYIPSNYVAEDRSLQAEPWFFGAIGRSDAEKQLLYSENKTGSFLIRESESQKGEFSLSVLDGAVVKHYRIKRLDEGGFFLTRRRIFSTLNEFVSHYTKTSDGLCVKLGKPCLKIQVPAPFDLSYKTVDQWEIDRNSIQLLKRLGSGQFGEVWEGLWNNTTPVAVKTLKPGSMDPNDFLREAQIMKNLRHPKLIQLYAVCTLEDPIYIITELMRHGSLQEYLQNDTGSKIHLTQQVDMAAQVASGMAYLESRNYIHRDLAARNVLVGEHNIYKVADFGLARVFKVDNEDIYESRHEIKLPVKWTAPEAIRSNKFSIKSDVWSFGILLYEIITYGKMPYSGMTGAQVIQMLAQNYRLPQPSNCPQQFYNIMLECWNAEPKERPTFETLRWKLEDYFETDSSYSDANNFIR
Macrophage colony-stimulating factor 1 receptor, sequence (P07333 whole entry, the tested form may be a part): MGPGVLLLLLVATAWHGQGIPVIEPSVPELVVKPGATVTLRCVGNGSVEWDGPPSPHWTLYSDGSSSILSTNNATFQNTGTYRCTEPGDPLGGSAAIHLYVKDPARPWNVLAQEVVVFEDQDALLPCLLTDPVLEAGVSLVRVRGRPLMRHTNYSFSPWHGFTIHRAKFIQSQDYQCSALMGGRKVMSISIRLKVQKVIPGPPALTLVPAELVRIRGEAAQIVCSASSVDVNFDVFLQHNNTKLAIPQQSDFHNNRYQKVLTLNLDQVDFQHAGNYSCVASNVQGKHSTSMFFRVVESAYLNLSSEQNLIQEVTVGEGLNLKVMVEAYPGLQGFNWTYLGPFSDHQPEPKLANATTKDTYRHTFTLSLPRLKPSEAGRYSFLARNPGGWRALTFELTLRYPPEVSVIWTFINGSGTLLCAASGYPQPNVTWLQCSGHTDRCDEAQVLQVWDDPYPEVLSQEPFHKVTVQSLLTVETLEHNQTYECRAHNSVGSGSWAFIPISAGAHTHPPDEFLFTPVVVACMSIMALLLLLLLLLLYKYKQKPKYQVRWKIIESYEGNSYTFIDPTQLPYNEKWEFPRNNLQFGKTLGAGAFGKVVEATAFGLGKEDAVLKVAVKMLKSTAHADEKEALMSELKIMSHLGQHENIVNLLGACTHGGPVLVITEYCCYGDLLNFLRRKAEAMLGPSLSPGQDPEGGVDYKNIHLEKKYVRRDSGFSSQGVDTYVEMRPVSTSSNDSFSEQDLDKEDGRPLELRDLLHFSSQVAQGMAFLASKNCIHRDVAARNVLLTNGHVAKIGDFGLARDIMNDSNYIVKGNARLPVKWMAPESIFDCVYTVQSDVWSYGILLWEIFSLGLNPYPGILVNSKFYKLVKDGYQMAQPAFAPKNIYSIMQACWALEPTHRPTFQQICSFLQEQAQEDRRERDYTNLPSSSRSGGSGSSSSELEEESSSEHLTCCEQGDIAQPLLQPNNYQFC
Tyrosine-protein kinase HCK (Homo sapiens), sequence (P08631 2-526 limits assumed): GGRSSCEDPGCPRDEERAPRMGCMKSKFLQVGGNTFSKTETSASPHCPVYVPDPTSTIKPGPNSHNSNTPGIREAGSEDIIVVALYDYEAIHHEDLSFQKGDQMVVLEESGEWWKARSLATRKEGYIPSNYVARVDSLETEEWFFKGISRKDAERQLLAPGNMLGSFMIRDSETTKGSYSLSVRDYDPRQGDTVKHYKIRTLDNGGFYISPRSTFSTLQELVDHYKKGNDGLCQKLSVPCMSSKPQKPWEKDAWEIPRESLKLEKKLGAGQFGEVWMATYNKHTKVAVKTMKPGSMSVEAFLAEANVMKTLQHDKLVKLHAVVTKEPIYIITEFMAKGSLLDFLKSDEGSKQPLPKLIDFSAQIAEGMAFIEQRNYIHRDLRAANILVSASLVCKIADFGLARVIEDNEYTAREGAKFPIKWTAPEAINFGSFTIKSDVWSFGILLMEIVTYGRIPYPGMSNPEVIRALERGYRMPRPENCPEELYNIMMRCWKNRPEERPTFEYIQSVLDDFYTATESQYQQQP

- Activity [1]: > 90%
- inhibition [3]: Active
- Activity [4]: > 90%
- inhibition [7]: Active
- inhibition [8]: Active
- inhibition [9]: 100%
- Activity [13]: > 90%
- inhibition [15]: inactive
- Activity [17]: > 90%
- inhibition [19]: Active
Structure (SMILES): CC(C)(C)c1cc(NC(=O)Cc2ccc(-n3cnc4cc(-c5ccc(S(C)(=O)=O)cc5)ccc43)cc2)no1
- inhibition [2]: Active
- Activity [5]: inactive
- inhibition [6]: Active
- Activity [10]: inactive
- inhibition [11]: Active
- IC50 [12]: > 0.1 µM
- IC50 [14]: 7.57 µM
- Activity [16]: Non-Toxic
- inhibition [18]: Active
- IC50 [20]: > 0.1 µM
